Laboratory results as given in ChEMBL document CHEMBL1158391, “Synthesis and antileishmanial activity of novel 2,4,6-trisubstituted pyrimidines and 1,3,5-triazines” (Eur J Med Chem, 2009).
In brackets after ≈: the same amount, converted by molar mass. Activity calls are given as the source filed them. The calls are words filed in the database; no cut-off is given here.

What was measured:
Leishmania donovani [1] = test: Antileishmanial activity against Leishmania donovani MHOM/IN/80/Dd8 promastigotes at 10 ug/ml after 72 hrs; assay type: functional
Method in brief: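 Promastigotes were transfected with firefly luciferase and kept in medium 199 with 10% foetal calf serum, penicillin/streptomycin and G418. Late-log cells (5×10⁵/well) were exposed for 72 h to serial dilutions (1–10 range) in DMSO, with DMSO controls. Luminescence was read with Steady-Glo. % inhibition = (N − n)×100/N, using mean RLU of control (N) and treated (n) wells.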

[2] = Cytotoxicity against mouse J774A1 cells after 72 hrs by MTT assay; assay type: cell-based, J774.A1
Method in brief: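 J774A.1 cells were kept in RPMI with 10% foetal calf serum and gentamycin. Cells (1×10⁴/well) were exposed to graded concentrations diluted from DMSO stocks for 72 h at 37 °C in humidified CO₂. MTT (5 mg/ml stock in PBS) was added for 2 h, and formazan was dissolved in DMSO and read at 544 nm. CC50 was the concentration giving 50% viability loss versus medium-only cells, estimated by template.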

[3] = (§1) Selectivity index, ratio of CC50 for mouse J774A1 cells to IC50 for Leishmania donovani MHOM/IN/80/Dd8 amastigotes; assay type: functional, J774.A1
Method in brief: (§2)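 Ratio of J774A.1 CC50 (MTT, 72 h) to IC50 from the luciferase assay on intracellular amastigotes in J774A.1 macrophages (72 h exposure).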

Leishmania donovani [4] = test: Antileishmanial activity against Leishmania donovani MHOM/IN/80/Dd8 amastigotes infected in mouse J774A.1 cells after 72 hrs; assay type: functional, organism-based; details: MHOM/IN/80/Dd8, J774.A1, 72 h
Method in brief: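 J774A.1 macrophages (1.5×10⁴/well) were cultured in RPMI-1640 with 10% foetal calf serum at 37 °C in CO₂. After 24 h they were infected with stationary-phase luciferase-transfected promastigotes (2.25×10⁵/well), which transform into amastigotes. Test material (0.25–10 range) in complete medium was then applied for 72 h. Steady-Glo luminescence of treated wells was compared with untreated controls.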

Leishmania donovani [5] = test: Antileishmanial activity against Leishmania donovani MHOM/IN/80/Dd8 amastigotes infected in golden hamster at 50 mg/kg, ip administered 5 times per day for 5 days; assay type: functional
Method in brief: (§3)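 Golden hamsters infected with L. donovani MHOM/IN/80/Dd8 were randomized into groups by parasite burden, 4–6 animals per sample. Intraperitoneal dosing began 2 days after biopsy. Post-treatment biopsy was taken on day 7 after the last dose, and amastigotes were counted by Giemsa staining. Percentage inhibition was calculated from actual and initial counts in treated animals and the fold increase in untreated controls.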

Leishmania donovani [6] = test: Antileishmanial activity against Leishmania donovani MHOM/IN/80/Dd8 promastigotes at 0.5 ug/ml after 72 hrs; assay type: functional
Leishmania donovani [7] = test: Antileishmanial activity against Leishmania donovani MHOM/IN/80/Dd8 amastigotes infected in golden hamster at 20 mg/kg, ip administered 5 times per day for 5 days; assay type: functional; details: route intraperitoneal; method in brief: as §3
J774.A1 = test: as §1; assay type: functional; method in brief: as §2
Leishmania donovani [8] = test: Antileishmanial activity against Leishmania donovani MHOM/IN/80/Dd8 promastigotes at […] after 72 hrs; assay type: functional, organism-based
Leishmania donovani [9] = test: Antileishmanial activity against Leishmania donovani MHOM/IN/80/Dd8 amastigotes infected in golden hamster at 40 mg/kg, ip administered 5 times per day for 5 days; assay type: functional, organism-based; design: dose 40 mg/kg; method in brief: as §3

IC50 (Leishmania donovani [4])	Compound	Activity (Leishmania donovani [1])	CC50 at 72 h [2]	Ratio CC50/IC50 [3]	also measured
–	CCCNc1nc(NCCC)nc(Nc2nc(SC)cc(-c3cc(OC)c(OC)c(OC)c3)n2)n1	86.7%	1.46 µg/mL (≈ 2.92 µM)	–	–
–	COc1ccc(-c2cc(SC)nc(Nc3nc(NC(C)(C)C)nc(NC(C)(C)C)n3)n2)cc1OC	inactive	–	–	–
0.89 µg/mL (≈ 1.61 µM)	COc1ccc(-c2cc(SC)nc(Nc3nc(N4CCN(C)CC4)nc(N4CCN(C)CC4)n3)n2)cc1OC	99.8%	36.2 µg/mL (≈ 65.6 µM)	40.71	–
–	CCCCNc1nc(NCCCC)nc(Nc2nc(SC)cc(-c3cc(OC)c(OC)c(OC)c3)n2)n1	75.5%	–	–	–
–	COc1cc(-c2cc(SC)nc(Nc3nc(NCCCN4CCOCC4)nc(NCCCN4CCOCC4)n3)n2)cc(OC)c1OC	75.2%	–	–	–
5.12 µg/mL (≈ 13.6 µM)	CCN(CC)CCNc1cc(-c2cc(OC)c(OC)c(OC)c2)nc(N)n1	95.1%	81.5 µg/mL (≈ 217 µM)	15.92	Activity (Leishmania donovani [5]; route intraperitoneal): 48.46%
7.09 µg/mL (≈ 20.6 µM)	COc1cc(-c2cc(N3CCCCC3)nc(N)n2)cc(OC)c1OC	88%	10.4 µg/mL (≈ 30.3 µM)	1.47	–
9.68 µg/mL (≈ 18.4 µM)	COc1ccc(-c2cc(SC)nc(Nc3nc(N4CCOCC4)nc(N4CCOCC4)n3)n2)cc1OC	90.5%	23.9 µg/mL (≈ 45.3 µM)	2.46	–
–	COc1cc(-c2cc(N3CCN(C)CC3)nc(N)n2)cc(OC)c1OC	63.88%	–	–	–
4.56 µg/mL (≈ 7.47 µM)	CCN1CCN(c2nc(Nc3nc(SC)cc(-c4cc(OC)c(OC)c(OC)c4)n3)nc(N3CCN(CC)CC3)n2)CC1	100%	27.4 µg/mL (≈ 44.8 µM)	6	–
–	CCCCNc1nc(NCCCC)nc(Nc2nc(SC)cc(-c3ccc(OC)c(OC)c3)n2)n1	78.6%	–	–	–
–	COc1cc(-c2cc(NCCN3CCOCC3)nc(N)n2)cc(OC)c1OC	68.5%	–	–	–
–	N=C(N)c1ccc(OCCCCCOc2ccc(C(=N)N)cc2)cc1 [PENTAMIDINE]	–	31.3 µg/mL (≈ 92 µM)	–	Activity (Leishmania donovani [6]): 85%; Activity (Leishmania donovani [7]): 84.1%
–	COc1ccc(-c2cc(SC)nc(Nc3nc(NCCN4CCOCC4)nc(NCCN4CCOCC4)n3)n2)cc1OC	inactive	–	–	–
2.97 µg/mL (≈ 5.62 µM)	COc1cc(-c2cc(SC)nc(Nc3nc(NC(C)(C)C)nc(NC(C)(C)C)n3)n2)cc(OC)c1OC	95.8%	9.8 µg/mL (≈ 18.5 µM)	3.29	–
–	COc1ccc(-c2cc(SC)nc(Nc3nc(NCCCN4CCOCC4)nc(NCCCN4CCOCC4)n3)n2)cc1OC	35.2%	–	–	–

IC50 (Leishmania donovani [4])	Compound	Activity (Leishmania donovani [1])	CC50 at 72 h [2]	Ratio CC50/IC50 [3]	also measured
–	COc1ccc(-c2cc(SC)nc(Nc3nc(NC(C)C)nc(NC(C)C)n3)n2)cc1OC	inactive	–	–	–
4.99 µg/mL (≈ 15 µM)	CCCCNc1cc(-c2cc(OC)c(OC)c(OC)c2)nc(N)n1	84.4%	49.9 µg/mL (≈ 150 µM)	10	Activity (Leishmania donovani [5]; route intraperitoneal): 54.1%
1.34 µg/mL (≈ 2.3 µM)	COc1cc(-c2cc(SC)nc(Nc3nc(N4CCN(C)CC4)nc(N4CCN(C)CC4)n3)n2)cc(OC)c1OC	99.5%	16.5 µg/mL (≈ 28.4 µM)	12.34	–
–	sodium stibogluconate	–	–	–	Ratio CC50/IC50 (J774.A1): 5.53; Activity (Leishmania donovani [5]): 48.5%; Activity (Leishmania donovani [8]): 40%; Activity (Leishmania donovani [9]): 92%
1.04 µg/mL (≈ 2.08 µM)	COc1cc(-c2cc(SC)nc(Nc3nc(NC(C)C)nc(NC(C)C)n3)n2)cc(OC)c1OC	94.5%	1.9 µg/mL (≈ 3.8 µM)	1.82	–
–	CCN1CCN(c2nc(Nc3nc(SC)cc(-c4ccc(OC)c(OC)c4)n3)nc(N3CCN(CC)CC3)n2)CC1	inactive	–	–	–
7.02 µg/mL (≈ 12.6 µM)	COc1cc(-c2cc(SC)nc(Nc3nc(N4CCOCC4)nc(N4CCOCC4)n3)n2)cc(OC)c1OC	80.8%	10.8 µg/mL (≈ 19.5 µM)	1.54	–
–	CCN(CC)CCNc1nc(NCCN(CC)CC)nc(Nc2nc(SC)cc(-c3cc(OC)c(OC)c(OC)c3)n2)n1	inactive	–	–	–
4.88 µg/mL (≈ 8.34 µM)	CCN(CC)CCNc1nc(NCCN(CC)CC)nc(Nc2nc(SC)cc(-c3ccc(OC)c(OC)c3)n2)n1	94.7%	42 µg/mL (≈ 71.8 µM)	8.6	–
2.27 µg/mL (≈ 4.82 µM)	CCCNc1nc(NCCC)nc(Nc2nc(SC)cc(-c3ccc(OC)c(OC)c3)n2)n1	85.6%	14.3 µg/mL (≈ 30.5 µM)	6.31	–
–	COc1cc(-c2cc(SC)nc(Nc3nc(NCCN4CCOCC4)nc(NCCN4CCOCC4)n3)n2)cc(OC)c1OC	42.5%	–	–	–
–	COc1cc(-c2cc(N3CCOCC3)nc(N)n2)cc(OC)c1OC	43.9%	–	–	–
–	COc1cc(-c2cc(NCCCN3CCOCC3)nc(N)n2)cc(OC)c1OC	46.9%	–	–	–
–	COc1ccc(-c2cc(SC)nc(Nc3nc(N4CCCCC4)nc(N4CCCCC4)n3)n2)cc1OC	53.8%	–	–	–
1.8 µg/mL (≈ 3.26 µM)	COc1cc(-c2cc(SC)nc(Nc3nc(N4CCCCC4)nc(N4CCCCC4)n3)n2)cc(OC)c1OC	90.8%	51.7 µg/mL (≈ 93.5 µM)	28.7	Activity (Leishmania donovani [5]; route intraperitoneal): 56.58%
